Tested on in one experiment: not listed separately
Put plainly: Antitumor activity against CLL1 cells isolated from CLL patient assessed as cell viability after 48 hrs by FACS analysis. The class given is functional, cell-based. Particulars: Homo sapiens. The gist of the method:
(§1)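 Primary CLL patient cells or JVM-2 line cultured 48 h (37 °C, 5% CO2) in RPMI + 10% FBS with graded compound. Stained 30 min at 37 °C with 40 nM DiOC6 and 10 μg/mL PI, then flow cytometry (525 nm DiOC6, 600 nm PI). Viability = % DiOC6+/PI− relative to untreated or vehicle control. EC50 and SE fitted from dose–response curves.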
`O=C1N[C@H]2[C@@H]3NC(=O)c4ccc(Br)n4[C@@H]3C[C@@]2(O)N1` [AGELASTATIN D]: the EC50 turned out to be 91.1 µM.
In the case of `CN1C(=O)N[C@H]2[C@@H]3NC(=O)c4cc(I)c(Br)n4[C@@H]3C[C@]21O`, the EC50 worked out at 211 µM.
Same read-out and setting: with `CN1C(=O)N[C@H]2[C@@H]3NC(=O)c4cc(Cl)cn4[C@@H]3C[C@]21O` the figure was 35.9 µM.
The same measure, in the same setting: the value for `CN1C(=O)N[C@@]2(O)[C@@H]3NC(=O)c4ccc(Br)n4[C@@H]3C[C@@]12O` was 84.6 µM.
On to `CN1C(=O)N[C@H]2[C@@H]3NC(=O)c4cc(Br)c(Br)n4[C@@H]3C[C@]21O`, for which the EC50 is 26.3 µM.
Same read-out and setting: the value for `CN1C(=O)N[C@H]2[C@@H]3NC(=O)c4ccc(C(F)F)n4[C@@H]3C[C@]21O` was 13 µM; that for `CO[C@@]12C[C@@H]3[C@H]([C@@H]1N(C)C(=O)N2C)N(C)C(=O)c1ccc(Br)n13` was 140 µM; that for `CN1C(=O)N[C@H]2[C@@H]3NC(=O)c4cc(C(F)(F)F)cn4[C@@H]3C[C@]21O` was 45.1 µM.
Still for that read-out and setting: the value for `CN1C(=O)N[C@H]2[C@@H]3NC(=O)c4cc(I)cn4[C@@H]3C[C@]21O` was 25.5 µM.

Tested on in another experiment: not listed separately
Put plainly: Antitumor activity against human JVM2 cells assessed as cell viability after 48 hrs by FACS analysis. The format is functional, cell-based. Particulars: JVM-2, 48 h. The gist of the method: as §1
In the case of `O=C1N[C@H]2[C@@H]3NC(=O)c4ccc(Br)n4[C@@H]3C[C@@]2(O)N1` [AGELASTATIN D], the half-maximal effective concentration (EC50) is 13.2 µM.
On the same count and under the same terms, the value for `CN1C(=O)N[C@H]2[C@@H]3NC(=O)c4cc(I)c(Br)n4[C@@H]3C[C@]21O` was 162 µM.
On the same count and under the same terms, the value for `CN1C(=O)N[C@H]2[C@@H]3NC(=O)c4cc(Cl)cn4[C@@H]3C[C@]21O` was 5.33 µM; that for `CN1C(=O)N[C@@]2(O)[C@@H]3NC(=O)c4ccc(Br)n4[C@@H]3C[C@@]12O` was 4.07 µM.
As for `CN1C(=O)N[C@H]2[C@@H]3NC(=O)c4cc(Br)c(Br)n4[C@@H]3C[C@]21O`, the EC50 is 3.53 µM.
Same read-out and setting: the value for `CN1C(=O)N[C@H]2[C@@H]3NC(=O)c4ccc(C(F)F)n4[C@@H]3C[C@]21O` was 4.66 µM; that for `CO[C@@]12C[C@@H]3[C@H]([C@@H]1N(C)C(=O)N2C)N(C)C(=O)c1ccc(Br)n13` was 55.7 µM.
As for `CN1C(=O)N[C@H]2[C@@H]3NC(=O)c4cc(C(F)(F)F)cn4[C@@H]3C[C@]21O`, the EC50 worked out at 22.8 µM.
Consider `CN1C(=O)N[C@H]2[C@@H]3NC(=O)c4cc(I)cn4[C@@H]3C[C@]21O`, for which the half-maximal effective concentration (EC50) turned out to be 222 µM.
For the compound `CN1C(=O)N[C@H]2[C@@H]3NC(=O)c4cc(C(F)(F)F)c(C(F)(F)F)n4[C@@H]3C[C@]21O`, the EC50 worked out at 41 µM.

Tested on in the next experiment: not listed separately
The experiment is described as follows: Antitumor activity against CLL2 cells isolated from CLL patient assessed as cell viability after 48 hrs by FACS analysis. The format is functional, cell-based, Homo sapiens. Particulars: Homo sapiens, CLL2, 48 h. The gist of the method:
as §1
In the case of `O=C1N[C@H]2[C@@H]3NC(=O)c4ccc(Br)n4[C@@H]3C[C@@]2(O)N1` [AGELASTATIN D], the EC50 was 29 µM.
On the same count and under the same terms, the value for `CN1C(=O)N[C@H]2[C@@H]3NC(=O)c4cc(I)c(Br)n4[C@@H]3C[C@]21O` was 48.2 µM; that for `CN1C(=O)N[C@H]2[C@@H]3NC(=O)c4cc(Cl)cn4[C@@H]3C[C@]21O` was 6.05 µM.
Same read-out and setting: with `CN1C(=O)N[C@@]2(O)[C@@H]3NC(=O)c4ccc(Br)n4[C@@H]3C[C@@]12O` the figure was 10 µM.
In the case of `CN1C(=O)N[C@H]2[C@@H]3NC(=O)c4cc(Br)c(Br)n4[C@@H]3C[C@]21O`, the EC50 worked out at 4.46 µM.
Take `CN1C(=O)N[C@H]2[C@@H]3NC(=O)c4ccc(C(F)F)n4[C@@H]3C[C@]21O`: the EC50 was 5.44 µM.
Same read-out and setting: with `CO[C@@]12C[C@@H]3[C@H]([C@@H]1N(C)C(=O)N2C)N(C)C(=O)c1ccc(Br)n13` the figure was 47.7 µM; with `CN1C(=O)N[C@H]2[C@@H]3NC(=O)c4cc(C(F)(F)F)cn4[C@@H]3C[C@]21O`, 4.68 µM.
`CN1C(=O)N[C@H]2[C@@H]3NC(=O)c4cc(I)cn4[C@@H]3C[C@]21O`: the EC50 amounted to 94.9 µM.
Take `CN1C(=O)N[C@H]2[C@@H]3NC(=O)c4cc(C(F)(F)F)c(C(F)(F)F)n4[C@@H]3C[C@]21O`: the 50% effective concentration (EC50) worked out at 19.2 µM.

The experiment is the same for the next values; noted with them: cll2.
Take `CN1C(=O)N[C@H]2[C@@H]3NC(=O)c4ccc(Br)n4[C@@H]3C[C@]21O` (stereo in doubt; 3) [AGELASTATIN A]: the EC50 is above 1 µM.

Another experiment concerns HeLa. The experiment is described as follows: Antitumor activity against human HeLa cells assessed as cell viability by MTT assay. The format is functional, cell-based.
Conditions: not given
The gist of the method: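 Adherent HeLa cells exposed to compound, then medium replaced with 0.5 mg/mL MTT in phenol-red-free RPMI and incubated overnight at 37 °C. Lysed with 15% SDS/0.015 M HCl and OD read at 570 nm once formazan dissolved. EC50 and SE derived from dose–response curves.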
With `CN1C(=O)N[C@H]2[C@@H]3NC(=O)c4cc(I)c(Br)n4[C@@H]3C[C@]21O`, the EC50 turned out to be 86.7 µM.
Turning to `CN1C(=O)N[C@@]2(O)[C@@H]3NC(=O)c4ccc(Br)n4[C@@H]3C[C@@]12O`, the EC50 is 7.63 µM.
Consider `CN1C(=O)N[C@H]2[C@@H]3NC(=O)c4ccc(C(F)F)n4[C@@H]3C[C@]21O`, for which the EC50 was determined as 4.01 µM.
Take `CO[C@@]12C[C@@H]3[C@H]([C@@H]1N(C)C(=O)N2C)N(C)C(=O)c1ccc(Br)n13`: the EC50 turned out to be 59 µM.
The same measure, in the same setting: the value for `CN1C(=O)N[C@H]2[C@@H]3NC(=O)c4cc(C(F)(F)F)cn4[C@@H]3C[C@]21O` was 19.6 µM.
Same read-out and setting: with `CN1C(=O)N[C@H]2[C@@H]3NC(=O)c4cc(I)cn4[C@@H]3C[C@]21O` the figure was 0.061 µM; with `CN1C(=O)N[C@H]2[C@@H]3NC(=O)c4cc(C(F)(F)F)c(C(F)(F)F)n4[C@@H]3C[C@]21O`, 153 µM.
